Laboratory results: ChEMBL document CHEMBL4513216, “Probing the Open Global Health Chemical Diversity Library for Multistage-Active Starting Points for Next-Generation Antimalarials” (ACS Infect Dis, 2020)

Test: Toxicity liver stage against HepG2, at 10uM
Assay type: cell-based
Set-up: test concentration 10 uM, cell line HepG2-A16-CD81EGFP
Settings: human, HepG2-A16-CD81EGFP cells; read-out: INHIBITION
Method in brief: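 Uninfected HepG2-A16-CD81EGFP cells, 3 × 10^3 per well, 1536-well, plated on prespotted compound at 10 μM final, parasite-free screening media added to match infected plates; puromycin 10 μM positive, DMSO 0.5% negative; run in parallel with 48 h PbLuc assay at 37 °C, 5% CO2; viability by CellTiter-Glo luminescence, normalized to controls.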

| SMILES | cytotoxicity at 10 µM |
| --- | --- |
| CCCn1cc(C(=O)NC2CCN(CC(=O)NC3CC3)CC2)c(C)n1 | 2.29% |
| COc1cc(C2CC(=O)NCc3nc4sccn4c32)cc(OC)c1O (stereo not given) | -0.966% |
| CCCOc1cc(Cl)c(CN2CCNC(C(=O)NC3CC3)C2)cc1OC (stereo not given) | 0.508% |
| Cc1ncsc1CCCNC(=O)C1CC2(CCNCC2)CN1C (stereo not given) | 9.18% |
| Cc1nn(C)c2nc(N(C)CCN(C)C)sc12 | 9.38% |
| CC(C)=CCCC1(C)CCC(=O)N(CCc2csc(N)n2)C1 (stereo not given) | -4.27% |
| Cc1nc(O)cc(C2CCCN(C(=O)COCc3ccccc3)C2)n1 (stereo not given) | -11% |
| O=C(Cc1ccccn1)N1CCC2(CC1)[C@H](O)C[C@@H]2O | -2.34% |
| CCN1CCC(N2C[C@@H](C(=O)O)[C@H](c3cccc(OC)c3)C2)CC1 | -2.85% |
| COCc1nc(CNC(=O)C(C)n2ccnc2C(C)C)no1 (stereo not given) | -0.376% |
| Cc1nccnc1N1Cc2cnn(Cc3ccc(F)cc3)c2C1 | 2.45% |
| COCc1noc(CN2C[C@H](NS(C)(=O)=O)[C@@H](C3CC3)C2)n1 | 1.67% |
| Cc1c(-c2c(-c3ccccc3)ncn2[C@@H](C(=O)O)[C@H](C)O)cnn1C | -7.67% |
| CCNc1ccnc(NCC2(N(C)C)CCOCC2)n1 | -0.686% |
| CN(Cc1cc[nH]n1)C(=O)c1cn(Cc2ccccc2Cl)nn1 | 7.59% |
| CCC[C@@H]1CN(Cc2cc(OC)c3c(c2)OCO3)C[C@H]1C(=O)O | -0.778% |
| O=C(c1ccnc(-n2cnnc2)c1)N1CCCC2(CCOC2)C1 (stereo not given) | -15.1% |
| CCc1ccc(NC(=O)C2CCN(C(=O)COC)CC2)cc1 | 0.929% |
| CCc1nnc(CN(CC)C(=O)C2CC(=O)N(CC)C2)o1 (stereo not given) | 1.97% |
| COC(=O)N1CCC2(CC1)CC(c1ccccc1)CN(C)C2 (stereo not given) | 2.09% |
| O=C(CN1CCCC(c2ccc(C(=O)O)cc2)C1)NC1CC1 (stereo not given) | -9.87% |
| Cc1cnccc1CN1CC[C@@](C)(O)[C@H](Oc2ccccc2)C1 | -1.78% |
| COc1c(CNC(c2ccccc2)c2nccn2C)c(C)nn1C (stereo not given) | -3.16% |
| CC(C)c1nnc2n1CCN(Cc1ncc(-c3ccccc3)o1)C2 | -12.8% |
| CCOc1ccccc1C(CC(=O)Nc1ncc(C)s1)NC(C)=O (stereo not given) | -15.3% |
| Cc1nc(CN(C)C2CCN(CCc3cccs3)C2)no1 (stereo not given) | 6.03% |
| CCn1ccnc1CN1CCCN(C(=O)Cc2ccc(C)s2)CC1 | -19% |
| CN(CCCOc1ccc(F)cc1)Cc1nc2c(cnn2C)c(=O)[nH]1 | -4.62% |

| SMILES | cytotoxicity at 10 µM |
| --- | --- |
| COCCCN(C)Cc1nc2c(cnn2C)c(=O)[nH]1 | -4.2% |
| Cc1nc(CNC(=O)NCC(O)c2ccc(F)c(F)c2)cs1 (stereo not given) | -3.88% |
| CN(C)C(=O)CN1CCN(C(=O)Cc2csc(-c3ncccn3)n2)CC1 | -8.52% |
| O=C1C(NS(=O)(=O)c2cc(F)cc(F)c2)CCN1Cc1ccccc1 (stereo not given) | -10% |
| CCCNC(=O)C1CCN(Cc2csc(C(C)(C)C)n2)CC1 | -9.11% |
| CS(=O)(=O)c1ccc(CNC2CCCN(c3cccnn3)C2)cc1 (stereo not given) | 1.3% |
| OCC1CCCN1c1cc(N2CCC(OC3CCCC3)CC2)ncn1 (stereo not given) | -2.43% |
| CC(CN1CCOCC1)OC(=O)c1ccccc1I (stereo not given) | -6.37% |
| CNC(=O)N1CCC2(CC1)CN(C)Cc1cc(F)ccc12 | 4.16% |
| CN(CCO)CC1COCCN1C(=O)CCC1CCCC1 (stereo not given) | -9.83% |
| Cc1ccc(CN2CCc3nnc(COCCN(C)C)n3CC2)o1 | 2.9% |
| COCCN1CCCC2(CCN(c3ccsc3)C2=O)C1 (stereo not given) | -79.6% |
| O=C1C[C@@H]2[C@H](CCN2Cc2ccco2)N1c1ccsc1 | 8.55% |
| COCCN1CCN(C)C2(CCN(C(=O)c3ccnnc3)CC2)C1=O | 11.6% |
| Cc1noc(C)c1CN1CC[C@H]2OCC[C@@]2(C(=O)N2CCCC2)C1 | -70.7% |
| Cc1ccccc1C(=O)N1Cc2c(Cn3ccnc3)nn(C)c2C1 | -72.1% |
| O=C([C@H]1CCS(=O)(=O)[C@@H]2CN(CCc3ccccc3)C[C@H]12)N1CCCC1 | 0.688% |
| Fc1ccc(CN2CC[C@H]3O[C@@H](COCc4cccnc4)CC[C@H]32)cc1 | -70% |
| N#Cc1ccc(NC(=O)C2CSCN2)cc1 (stereo not given) | 2.62% |
| Cc1noc(C)c1CN1C[C@@H]2COC[C@@H](C(=O)N3CCCCO3)[C@@H]2C1 | -71.7% |
| CC(=O)N1CCO[C@@H]2CN(Cc3cccc(Cl)c3)C[C@@H]2C1 | -104% |
| Cc1noc(C)c1CN1CC2(CCCCN2C)CC1=O (stereo not given) | 2.75% |
| c1cncc(OCC2CN(Cc3ccsc3)Cc3nccn3C2)c1 (stereo not given) | -72.4% |
| O=C(CO)N1CCOC2(CCCN(c3ncc(F)cn3)C2)C1 (stereo not given) | 12.4% |
| CC(=O)NCc1noc2c1CN(CCN1CCCC1)CC2 | -5.46% |
| Cc1ccc(CN2C[C@@H]3C[C@H](C(=O)NCc4cccnc4)[C@H](C2)O3)o1 | 3.82% |
| CC(C)=CCN1C[C@@H]2CC[C@H]1CN(Cc1cc(=O)[nH]c(=O)[nH]1)C2 | -17.3% |
